Activity calls are given as the source filed them. The rule behind the calls is not given here.
Columns and labels:
Tubulin (Homo sapiens) [1] = target: T1, Tubulin (Homo sapiens) (UniProt P68371+Q9H4B7+P0DPH7+P68366+Q13509+Q71U36+P04350+Q3ZCM7+P07437+P68363+Q9BQE3+Q6PEY2+Q13885+Q9BVA1+Q9BUF5); experiment: Inhibition of [3H]-colchicine binding to tubulin (unknown origin) at 0.5 uM relative to control; format: protein-complex assay
MDA-MB-435 [2] = experiment: Antiproliferative activity against human MDA-MB-435 cells after 48 hrs by sulforhodamine B assay; format: functional, cell-based; conditions: MDA-MB-435, 48 h
Summary of the method: (§1)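 SRB assay: cells plated at set densities, left 24 h to attach and grow, then exposed in triplicate wells to a concentration range for 48 h (DMSO vehicle). Cells fixed, protein stained with SRB. Cells kept at 37 °C, 5% CO2.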

HeLa [3] = experiment: Antiproliferative activity against human HeLa cells expressing wild type beta3 tubulin after 48 hrs by sulforhodamine B assay; format: functional, cell-based; summary of the method: as §1
[4] = Induction of microtubule depolymerization in rat A10 cells assessed as cellular microtubule loss incubated for 18 hrs by DAPI staining-based indirect immunofluorescence assay; format: cell-based; conditions: A10, 18 h
[5] = Resistance index, ratio of IC50 for human SKOV3-MDR1-M6/6 cells to IC50 for human SKOV3 cells; format: functional
Summary of the method: (§2)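 Relative resistance (Rr): IC50 in resistant line divided by IC50 in isogenic parental line, from 48 h SRB assays (HeLa WT βIII vs HeLa; SK-OV-3/MDR-1-6/6 vs SK-OV-3).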

[6] = Antiproliferative activity against human SKOV3-MDR1-M6/6 cells after 48 hrs by sulforhodamine B assay; format: functional; conditions: SKOV3-MDR1-M6/6, 48 h; summary of the method: as §1
HeLa [7] = experiment: Antiproliferative activity against human HeLa cells after 48 hrs by sulforhodamine B assay; format: functional, cell-based; summary of the method: as §1
[8] = Resistance index, ratio of IC50 for human HeLa cells expressing wild type beta3 tubulin to IC50 for human HeLa cells; format: functional; summary of the method: as §2
SK-OV-3 = experiment: Antiproliferative activity against human SKOV3 cells after 48 hrs by sulforhodamine B assay; format: functional, cell-based; conditions: SK-OV-3, 48 h; summary of the method: as §1
Tubulin (Homo sapiens) [9] = target: T1, Tubulin (Homo sapiens); experiment: Inhibition of [3H]-colchicine binding to tubulin (unknown origin) at 5 uM relative to control; format: protein-complex assay
NCI/ADR-RES [10] = experiment: Antitumor activity against p-gp expressing human NCI/ADR-RES cells xenografted in athymic Foxn1nu/Foxn1nu mouse assessed as tumor growth inhibition at 75 mg/kg, ip administered on day 1,3 and 5 measured on day 9; format: functional, organism-based
Summary of the method: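 Female athymic nude mice, bilateral flank NCI/ADR-RES (Pgp-expressing) tumor transplants, 8-9 tumors per group. […] Caliper tumor volume, mean ± SEM, compared on day 9 when the trial was stopped.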

MDA-MB-435 [11] = experiment: Antitumor activity against human MDA-MB-435 cells xenografted in athymic Foxn1nu/Foxn1nu mouse assessed as tumor growth inhibition at 75 mg/kg, ip, administered on day 1,2,3,4,7,9 and 11; format: functional, organism-based
Summary of the method: (§3)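 Female athymic nude mice, 6 weeks old, bilateral flank implants of MDA-MB-435 tumor fragments. Grouped at ~200 mm³ (5 mice, 10 tumors per group), randomized. 75 mg/kg ip per dose, stock in ethanol or water diluted in PBS (<5% solvent), vs untreated controls. Caliper volume (width × length × height), tumor mass at trial end (day 15), mean ± SEM.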

Mus musculus [12] = experiment: Toxicity in athymic Foxn1nu/Foxn1nu mouse xenografted with human MDA-MB-435 cells assessed as body weight loss at 75 mg/kg, ip, administered on day 1,2,3,4,7,9 and 11; format: organism-based; conditions: in vivo
Summary of the method: (§4)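 Female athymic nude mice bearing bilateral MDA-MB-435 flank tumors, 10 tumors per group, given 75 mg/kg ip (PBS, <5% solvent). Individual body weights tracked through the trial as percent change, mean ± SEM, vs untreated controls.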

Mus musculus [13] = experiment: Toxicity in athymic Foxn1nu/Foxn1nu mouse xenografted with human MDA-MB-435 cells assessed as occurence of neurological side effects at 75 mg/kg, ip, administered on day 1,2,3,4,7,9 and 11; format: organism-based; conditions: in vivo
MDA-MB-231 [14] = experiment: Antitumor activity against human MDA-MB-231 cells xenografted in athymic Foxn1nu/Foxn1nu mouse assessed as tumor growth inhibition at 75 mg/kg, ip, administered on day 1,2,3,8,9 and 10; format: functional, organism-based
Mus musculus [15] = experiment: Toxicity in athymic Foxn1nu/Foxn1nu mouse xenografted with human MDA-MB-435 cells assessed as occurence of neurological side effects at 75 mg/kg, ip, administered on day 1,2,3,4 and 9; format: organism-based; conditions: in vivo
MDA-MB-435 [16] = experiment: Antitumor activity against human MDA-MB-435 cells xenografted in athymic Foxn1nu/Foxn1nu mouse assessed as tumor growth inhibition at 75 mg/kg, ip, administered on day 1,2,3,4 and 9; format: functional, organism-based; summary of the method: as §3
Mus musculus [17] = experiment: Toxicity in athymic Foxn1nu/Foxn1nu mouse xenografted with human MDA-MB-435 cells assessed as body weight loss at 75 mg/kg, ip, administered on day 1,2,3,4 and 9; format: organism-based; conditions: in vivo; summary of the method: as §4
MDA-MB-231 [18] = experiment: Antitumor activity against human MDA-MB-231 cells xenografted in athymic Foxn1nu/Foxn1nu mouse assessed as tumor growth inhibition at 10 mg/kg, ip, administered on day 1,2,3,8,9 and 10; format: functional, organism-based
NCI/ADR-RES [19] = conditions: Homo sapiens, 10 mg/kg

Compound	inhibition (Tubulin (Homo sapiens) [1])	IC50 (MDA-MB-435 [2])	IC50 (HeLa [3])	EC50 [4]	Ratio IC50 [5]	IC50 [6]	IC50 (HeLa [7])	Ratio IC50 [8]	IC50 (SK-OV-3)	inhibition (Tubulin (Homo sapiens) [9])	other results
COc1ccc(N(C)c2nc(C)nc3ccn(CC(C)C)c23)cc1.Cl	67%	39 nM	23 nM	55 nM	1	25 nM	26 nM	0.9	26 nM	95%	–
COc1ccc(N(C)c2nc(C)nc3cc[nH]c23)cc1	–	–	–	1200 nM	–	–	–	–	–	60%	–
COc1ccc(Nc2nc(C)nc3ccn(C)c23)c(OC)c1	–	–	–	> 10000 nM	–	–	–	–	–	14%	–
CCCn1ccc2nc(C)nc(N(C)c3ccc(OC)cc3)c21.Cl	86%	9 nM	5.1 nM	20 nM	1.4	7 nM	5.9 nM	0.9	5 nM	97%	TGI (NCI/ADR-RES [10]): Active; TGI (MDA-MB-435 [11]): Active; Activity (Mus musculus [12]): Non-Toxic; Activity (Mus musculus [13]): Non-Toxic; TGI (MDA-MB-231 [14]): Active
COc1ccc(N(C)c2nc(C)nc3ccn(C)c23)cc1.Cl	79%	4.3 nM	4.3 nM	7.4 nM	1.2	6 nM	5 nM	0.9	5.2 nM	99%	Activity (Mus musculus [15]): Toxic; TGI (MDA-MB-435 [16]): Active; Activity (Mus musculus [17]): Non-Toxic
COc1ccc(Nc2nc(C)nc3cc[nH]c23)cc1	–	–	–	> 10000 nM	–	–	–	–	–	5.8%	–
CCCCn1ccc2nc(C)nc(N(C)c3ccc(OC)cc3)c21.Cl	82%	27 nM	10 nM	32 nM	1.2	15 nM	14 nM	0.7	13 nM	96%	–
COc1ccc(N(C)c2nc(C)nc3ccn(C(C)C)c23)cc1.Cl	60%	21 nM	20 nM	42 nM	1.9	58 nM	32 nM	0.6	31 nM	92%	–
CCn1ccc2nc(C)nc(N(C)c3ccc(OC)cc3)c21	79%	10.8 nM	14 nM	28 nM	1.1	19.3 nM	17 nM	0.8	17 nM	96%	–
COc1ccc(/C=C\c2cc(OC)c(OC)c(OC)c2)cc1O [COMBRETASTATIN A4]	–	–	–	9.8 nM	–	7 nM	–	–	–	–	–
COc1ccc2c(c1)CCCN2c1nc(C)nc2cc[nH]c12	–	–	–	230 nM	–	–	–	–	–	70%	–
COc1ccc(Nc2nc(C)nc3ccn(C)c23)cc1	–	–	–	> 10000 nM	–	–	–	–	–	4.2%	–
CC(=O)O[C@H]1C(=O)[C@@]2(C)[C@H]([C@H](OC(=O)c3ccccc3)[C@]3(O)C[C@H](OC(=O)[C@H](O)[C@@H](NC(=O)c4ccccc4)c4ccccc4)C(C)=C1C3(C)C)[C@]1(OC(C)=O)CO[C@@H]1C[C@@H]2O [PACLITAXEL]	–	–	–	–	–	–	–	–	5 nM	–	TGI (MDA-MB-231 [18]): Active; TGI (NCI/ADR-RES [19]): inactive
COc1ccc2c(c1)CCCN2c1nc(C)nc2ccn(C)c12.Cl	72%	21 nM	33 nM	39 nM	1.1	31.5 nM	27 nM	1.2	30 nM	98%	–
COc1ccc(Nc2nc(C)nc3cc[nH]c23)c(OC)c1	–	–	–	> 10000 nM	–	–	–	–	–	0%	–

From ChEMBL document CHEMBL4270661 (Bioorg Med Chem, 2018)
